Among the data in PubChem BioAssay AID1296 (Columbia University Molecular Screening Center, 2008) are activation and normalized cell count values, retold here.

In all, about 130,000 compounds went through this assay and about 1,000 (0.77%) were called active. Not shown: some 1% with an inconclusive outcome.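 Rule for the calls: active = activation at 2 µM above a set limit, confirmed on inspection of the cell images; inconclusive = above the set limit but not confirmed on image inspection; inactive = the rest.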 What follows is part of a selection rich in actives, with near analogues and random picks from the rest.

A short description of the assay: activators of insulin promoter-driven GFP, primary screen, imaging, TRM-6 cells (human fetal islet line), eGFP reporter, cell count (AID 1296;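 for activation: share of cells whose green reporter signal exceeds an intensity cutoff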). As to conditions: at 2 µM; activation: stronger effect = higher value, plate-scaled: unstimulated 0, stimulated control 100; normalized cell count: measured here: cell count (toxicity). In a few lines: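 test system = TRM-6 insulin promoter–eGFP reporter cells | benchmarks = stimulated versus unstimulated wells as plate controls | read-out basis = percent cells above green-intensity threshold, converted to percent activation versus plate controls | detection = fixed-cell fluorescence microscopy, eGFP plus Hoechst | incubation = tamoxifen pre-incubation 15 h overnight, then compound exposure 48 h at 37 °C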
Take `COc1ccc(OCC(=O)N2CCN(C(=O)c3cccs3)CC2)cc1`: the activation is 9.09% (inactive) and the normalized cell count stood at 125%.

Turning to `Cc1ccc2c(NC(=O)C3CC3)cccc2n1`, the activation is 140% (active) and the normalized cell count was 109%.

For the compound `O=C(Nc1ccccc1)c1ccc2nsnc2c1`, the activation was 193% (active) and the normalized cell count was 111%.

Take `Cc1cccc(NC(=O)COc2ccccc2C)n1`: the activation is 406% (active) and the normalized cell count was 56.6%.

Take `COc1cc(NC(=S)NNC(=O)CC(C)C)c(OC)cc1Cl`: the activation is 9.38% (inactive) and the normalized cell count was found to be 70.7%.

Regarding `N#C/C(=C\c1ccc(N2CCOCC2)o1)C(=O)N1CCOCC1`, the activation is 7.41% (inactive) and the normalized cell count came to 99.1%.

Take `Cc1ccc(/C=N/NC(=O)Cn2ccc(C(F)(F)F)n2)o1`: the activation is 8.33% (inactive) and the normalized cell count amounted to 128%.

In the case of `CCCC(=O)NC(Nc1ccccc1OC)C(Cl)(Cl)Cl` (centres undefined), the activation was -4.35% (inactive) and the normalized cell count is 88%.

`CC(C)CNC(=S)Nc1ccc(F)cc1`: the activation was -6.9% (inactive) and the normalized cell count worked out at 136%.

On to `Cc1ccccc1C(OCCN(C)C)C1CCCCC1` (centres undefined), for which the activation is -9.38% (inactive) and the normalized cell count amounted to 72.9%.

Take `CC1CC(C)CN(C(=O)CSc2ccsc2[N+](=O)[O-])C1` (centres undefined): the activation was 0% (inactive) and the normalized cell count amounted to 74.7%.

Consider `COc1ccc(N2CCN(C(=O)c3ccc4c(Cl)c5c(nc4c3)CCCC5)CC2)cc1`, for which the activation is 0% (inactive) and the normalized cell count is 94.9%.

Turning to `COc1cc(/C=C2/C(=O)ON=C2C)ccc1OCc1cccc(F)c1`, the activation is 0% (inactive) and the normalized cell count amounted to 98.9%.

In the case of `Nc1ccc(-n2nncc2-c2ccco2)cc1`, the activation is 406% (active) and the normalized cell count turned out to be 53.5%.

`COc1ccc(-c2noc(-c3ccc(C)cc3)n2)cc1`: the activation was 1.41% (inactive) and the normalized cell count worked out at 143%.

On to `Cc1ccc(C(=O)CSc2nc3ccccc3c(=O)n2N)o1`, for which the activation was -5.26% (inactive) and the normalized cell count stood at 137%.

Take `CC1(C)C2CC=C(/C=N/NC(=O)c3ccc(Cl)cc3)C1C2` (centres undefined): the activation is -3.33% (inactive) and the normalized cell count turned out to be 104%.

In the case of `Cc1cccc(N(C(=O)Cc2cccs2)C(C(=O)NCc2ccco2)c2ccncc2)c1` (centres undefined), the activation was 107% (inactive) and the normalized cell count is 58.7%.

For the compound `CCOC(=O)c1c(NC(=O)C2CC=CCC2C(=O)O)sc(C)c1CC` (centres undefined), the activation was -5.88% (inactive) and the normalized cell count came out at 110%.

Regarding `N#C/C(=C/c1ccc(N2CCOCC2)o1)C(=O)N1CCOCC1`, the activation was 7.69% (inactive) and the normalized cell count is 59.4%.

On to `N#C/C(=C\C1=C(N2CCOCC2)C(=C\c2ccccc2)/CC1)C(=O)Nc1ccccc1F`, for which the activation is 525% [fluoresces] (active) and the normalized cell count amounted to 109%.

On to `CCOC(=O)c1[nH]c2ccc(OC)cc2c1NC(=O)N1CCOCC1`, for which the activation is 3.57% (inactive) and the normalized cell count came to 45.3%.

On to `CCOc1ccc(NC(=S)NC(=O)/C=C/c2ccc(OC)cc2)c([N+](=O)[O-])c1`, for which the activation was 8.82% (inactive) and the normalized cell count is 139%.

Take `CCN(CC(=O)Nc1ccc(Cl)c(S(=O)(=O)N(C)C)c1)Cc1nc2ccccc2c(=O)[nH]1`: the activation is 8.33% (inactive) and the normalized cell count is 83.9%.

For `O=C(CN1C(=O)CCC1=O)Nc1ccc(S(=O)(=O)N2CCOCC2)cc1`, the activation is -10% (inactive) and the normalized cell count stood at 72.6%.

For the compound `Cc1cc(NC(=O)COC(=O)COc2ccc(Cl)cc2C)c([N+](=O)[O-])cc1C`, the activation was 0% (inactive) and the normalized cell count turned out to be 143%.

With `Cc1nc(NC(=O)C2CCCCC2)sc1C`, the activation was 0% (inactive) and the normalized cell count was found to be 50%.

For the compound `Cc1ccc(S(=O)(=O)NC(=O)COc2ccccc2C)cc1`, the activation was -81.2% (inactive) and the normalized cell count amounted to 150%.

On to `Cc1cc(C)cc(NC(=O)c2cccc(NC(=O)C3C4CC5OC(=O)C3C5C4)c2)c1` (centres undefined), for which the activation is 76.7% (active) and the normalized cell count stood at 85.6%.

In the case of `COc1ccc(-n2nc3c(c2NC(=O)c2ccc(N4C(=O)CCC4=O)cc2)CSC3)cc1`, the activation was -5.88% (inactive) and the normalized cell count was found to be 73.5%.

Turning to `CC(C)CCNC(=O)CC1C(=O)N(Cc2ccccc2)C(C)c2nc3ccccc3n21` (centres undefined), the activation is 127% (inactive) and the normalized cell count is 118%.

Take `O=C(O)COc1ccc(/C=N/O)cc1Br`: the activation was 8.33% (inactive) and the normalized cell count came out at 101%.

Turning to `CCOc1cc(/C=C2/C(=N)N3OC(C)=CC3=NC2=O)ccc1OC`, the activation was 6.67% (inactive) and the normalized cell count is 55.1%.

As to `NC(=O)c1ccc(CN2CCC(Cc3ccccc3)CC2)cc1`, the activation is 347% (active) and the normalized cell count came to 40.1%.

As to `CN(CC(=O)NC1CCCC1)S(=O)(=O)c1cnc[nH]1`, the activation is -7.14% (inactive) and the normalized cell count was found to be 85%.

Take `O=C(CCCN1C(=O)CCC1=O)Nc1ccc(Cl)c(C(F)(F)F)c1`: the activation is 444% (active) and the normalized cell count was found to be 46.3%.

Turning to `COc1cc(NC(=S)NCCSc2ccc(C)cc2)cc(OC)c1`, the activation is -3.12% (inactive) and the normalized cell count came out at 116%.

Consider `O=C(CSc1nc2ccccc2o1)N1c2ccccc2Sc2ccc(Cl)cc21`, for which the activation is -4.44% (inactive) and the normalized cell count came out at 77.2%.

On to `CCN1CCN(C(C(=O)NC2CCCC2)c2cc3c(cc2[N+](=O)[O-])OCO3)CC1` (centres undefined), for which the activation was 6.67% (inactive) and the normalized cell count is 84.9%.

For the compound `COCCCNCCOCCOc1ccc(Cl)cc1Br`, the activation was 6.67% (inactive) and the normalized cell count came to 166%.

For `Cc1ccc(C(=O)N/C(=C\c2cccs2)C(=O)NCCc2ccccn2)cc1C`, the activation is 392% (active) and the normalized cell count amounted to 87.4%.

Take `COC(=O)c1cc(OC)c(OC)cc1NC(=O)CSc1ccc(C)cc1`: the activation was 3.33% (inactive) and the normalized cell count is 108%.
